Drawing on ChEMBL document CHEMBL5653631, “A Potent and Selective ULK1 Inhibitor Suppresses Autophagy and Sensitizes Cancer Cells to Nutrient Stress” (iScience, 2018), this text covers inhibition and fold change (FC) for 3 molecules.

The target of experiment [1] is Tyrosine-protein kinase receptor UFO (Homo sapiens) (UniProt P30530). The experiment is described as follows: Inhibition of human recombinant AXL at 40 nM in presence of ATP by radiometric assay relative to control. A digest of the protocol:
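Panel of 327 recombinant human kinases, each assayed in vitro by radiometric activity assay in duplicate at a single inhibitor concentration per compound, chosen with reference to its ULK1 inhibition. Activity remaining was expressed as percent of vehicle control, and percent inhibition was calculated as 100 minus percent activity remaining.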

Experiment [2] has as its target Cyclin-dependent kinase-like 1 (Homo sapiens) (UniProt Q00532). Kind of experiment: Inhibition of human recombinant CDKL1 at 40 nM in presence of ATP by radiometric assay relative to control.
For experiment [3], the target named is Tyrosine-protein kinase HCK (Homo sapiens) (UniProt P08631). Kind of experiment: Inhibition of human recombinant HCK at 40 nM in presence of ATP by radiometric assay relative to control.
Chain of Tyrosine-protein kinase HCK (Homo sapiens) (P08631 2-526 limits assumed): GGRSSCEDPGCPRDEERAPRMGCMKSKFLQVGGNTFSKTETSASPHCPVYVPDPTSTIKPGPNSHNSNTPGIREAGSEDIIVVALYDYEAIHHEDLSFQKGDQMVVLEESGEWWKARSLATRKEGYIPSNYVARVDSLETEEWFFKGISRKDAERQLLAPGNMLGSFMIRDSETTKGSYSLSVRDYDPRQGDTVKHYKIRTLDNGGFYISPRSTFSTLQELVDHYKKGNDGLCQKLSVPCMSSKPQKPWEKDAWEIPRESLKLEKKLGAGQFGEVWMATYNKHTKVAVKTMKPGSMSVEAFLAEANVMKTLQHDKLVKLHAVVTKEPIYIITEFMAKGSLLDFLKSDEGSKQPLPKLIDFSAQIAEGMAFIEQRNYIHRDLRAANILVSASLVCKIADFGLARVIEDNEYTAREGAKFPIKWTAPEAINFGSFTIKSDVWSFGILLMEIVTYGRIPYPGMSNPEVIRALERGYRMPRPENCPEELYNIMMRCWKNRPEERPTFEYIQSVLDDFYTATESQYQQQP
In experiment [4] the target is Cyclin-dependent kinase 18 (Homo sapiens) (UniProt Q07002). The experiment is described as follows: Inhibition of human recombinant PCTAIRE3 at 40 nM in presence of ATP by radiometric assay relative to control.
Chain of Cyclin-dependent kinase 18 (Homo sapiens) (Q07002 whole entry): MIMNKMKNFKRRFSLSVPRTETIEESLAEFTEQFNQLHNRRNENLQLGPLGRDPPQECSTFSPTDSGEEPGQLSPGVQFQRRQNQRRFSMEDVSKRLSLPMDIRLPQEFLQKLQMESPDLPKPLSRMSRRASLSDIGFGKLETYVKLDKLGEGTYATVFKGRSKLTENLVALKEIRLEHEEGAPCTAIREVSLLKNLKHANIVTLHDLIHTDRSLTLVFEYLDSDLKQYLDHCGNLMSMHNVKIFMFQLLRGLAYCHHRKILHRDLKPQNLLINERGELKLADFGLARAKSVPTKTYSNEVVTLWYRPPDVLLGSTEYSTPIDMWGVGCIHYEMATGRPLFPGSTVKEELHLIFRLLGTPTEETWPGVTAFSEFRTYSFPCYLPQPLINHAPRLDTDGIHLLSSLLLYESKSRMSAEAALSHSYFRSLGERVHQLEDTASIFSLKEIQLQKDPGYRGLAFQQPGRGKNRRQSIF
The target of experiment [5] is Serine/threonine-protein kinase PLK2 (Homo sapiens) (UniProt Q9NYY3). The experiment is described as follows: Inhibition of human recombinant PLK2 at 40 nM in presence of ATP by radiometric assay relative to control.
Experiment [6] concerns the target Serine/threonine-protein kinase 33 (Homo sapiens) (UniProt Q9BYT3). Kind of experiment: Inhibition of human recombinant STK33 at 40 nM in presence of ATP by radiometric assay relative to control.
In experiment [7] the target is T1, Dual specificity mitogen-activated protein kinase kinase 6 (Homo sapiens) (UniProt P52564).
T1 sequence (whole entry): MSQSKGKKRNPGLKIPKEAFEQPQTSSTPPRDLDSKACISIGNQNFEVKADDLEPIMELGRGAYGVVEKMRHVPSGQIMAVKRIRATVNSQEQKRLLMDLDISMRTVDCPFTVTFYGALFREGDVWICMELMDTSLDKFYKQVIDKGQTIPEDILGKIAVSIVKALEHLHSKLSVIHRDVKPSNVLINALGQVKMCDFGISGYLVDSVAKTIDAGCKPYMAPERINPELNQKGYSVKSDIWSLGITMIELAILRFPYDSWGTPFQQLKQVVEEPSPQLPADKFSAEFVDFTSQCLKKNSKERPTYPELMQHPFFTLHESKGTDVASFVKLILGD
Kind of experiment: Inhibition of human recombinant MAP2K6 at 40 nM related to control ULK1.

The target in experiment [8] is Serine/threonine-protein kinase SIK3 (Homo sapiens) (UniProt Q9Y2K2). Kind of experiment: Inhibition of human recombinant QSK at 40 nM related to control ULK1.
Experiment [9] has as its target Serine/threonine-protein kinase 32B (Homo sapiens) (UniProt Q9NY57). The experiment is described as follows: Inhibition of human recombinant YANK2 at 500 nM in presence of ATP by radiometric assay relative to control.
Experiment [10] concerns the target Mitogen-activated protein kinase kinase kinase kinase 4 (Homo sapiens) (UniProt O95819). The experiment is described as follows: Inhibition of human recombinant HGK at 500 nM related to control ULK1.
The target of experiment [11] is T2, Serine/threonine-protein kinase 17B (Homo sapiens) (UniProt O94768).
T2 sequence (whole entry): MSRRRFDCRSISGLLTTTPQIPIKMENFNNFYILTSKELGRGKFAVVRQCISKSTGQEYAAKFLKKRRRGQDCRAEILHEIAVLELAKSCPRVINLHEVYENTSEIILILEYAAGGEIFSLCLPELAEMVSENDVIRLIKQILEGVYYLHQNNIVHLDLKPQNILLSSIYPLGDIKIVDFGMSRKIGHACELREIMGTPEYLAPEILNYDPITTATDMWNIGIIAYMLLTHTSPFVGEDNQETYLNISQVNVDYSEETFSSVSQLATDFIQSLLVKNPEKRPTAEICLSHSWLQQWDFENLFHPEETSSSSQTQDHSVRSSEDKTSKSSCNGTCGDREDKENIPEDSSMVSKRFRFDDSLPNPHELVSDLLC
Kind of experiment: Inhibition of human recombinant DRAK2 at 15 nM in presence of ATP by radiometric assay relative to control.

Experiment [12] has as its target T3, Inhibitor of nuclear factor kappa-B kinase subunit alpha (Homo sapiens) (UniProt O15111).
T3 sequence (whole entry): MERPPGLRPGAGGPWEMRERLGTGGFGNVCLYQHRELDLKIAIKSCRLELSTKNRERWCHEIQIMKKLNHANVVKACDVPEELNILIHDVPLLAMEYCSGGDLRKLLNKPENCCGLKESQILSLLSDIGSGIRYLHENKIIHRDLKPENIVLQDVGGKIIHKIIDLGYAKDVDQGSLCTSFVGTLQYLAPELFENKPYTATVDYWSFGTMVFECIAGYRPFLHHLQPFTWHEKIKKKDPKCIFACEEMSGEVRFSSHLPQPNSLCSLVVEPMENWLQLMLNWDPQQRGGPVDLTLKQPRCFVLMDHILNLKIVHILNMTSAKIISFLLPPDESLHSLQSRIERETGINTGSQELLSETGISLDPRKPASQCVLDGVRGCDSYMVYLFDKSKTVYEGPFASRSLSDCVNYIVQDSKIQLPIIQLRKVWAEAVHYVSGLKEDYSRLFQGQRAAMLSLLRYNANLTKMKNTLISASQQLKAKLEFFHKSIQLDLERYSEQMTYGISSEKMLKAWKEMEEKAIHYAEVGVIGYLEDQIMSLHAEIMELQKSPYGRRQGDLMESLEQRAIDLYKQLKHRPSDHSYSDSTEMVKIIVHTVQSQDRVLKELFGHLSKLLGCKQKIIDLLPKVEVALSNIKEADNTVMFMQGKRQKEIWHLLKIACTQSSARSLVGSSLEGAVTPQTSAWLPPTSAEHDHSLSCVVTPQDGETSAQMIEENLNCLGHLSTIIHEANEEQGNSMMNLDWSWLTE
Kind of experiment: Inhibition of human recombinant IKKa at 15 nM in presence of ATP by radiometric assay relative to control.

The target in experiment [13] is Protein kinase C gamma type (Homo sapiens) (UniProt P05129). Kind of experiment: Inhibition of human recombinant PKCg at 15 nM related to control ULK1.
Experiment [14] concerns the target Ribosomal protein S6 kinase alpha-2 (Homo sapiens) (UniProt Q15349). The experiment is described as follows: Inhibition of human recombinant RSK3 at 15 nM related to control ULK1.
Experiment [15] has as its target T4, Testis-specific serine/threonine-protein kinase 3 (Homo sapiens) (UniProt Q96PN8).
T4 sequence (whole entry): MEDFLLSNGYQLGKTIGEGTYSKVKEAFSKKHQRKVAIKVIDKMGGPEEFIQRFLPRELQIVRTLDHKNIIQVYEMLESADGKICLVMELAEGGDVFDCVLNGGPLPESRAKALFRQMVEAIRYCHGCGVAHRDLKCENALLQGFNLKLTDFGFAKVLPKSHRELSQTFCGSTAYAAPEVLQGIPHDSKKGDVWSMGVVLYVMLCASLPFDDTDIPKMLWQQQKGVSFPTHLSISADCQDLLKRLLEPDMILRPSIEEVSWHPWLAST
The experiment is described as follows: Inhibition of human recombinant TSSK3 at 15 nM related to control ULK1.

Chain of Mitogen-activated protein kinase kinase kinase kinase 4 (Homo sapiens) (O95819 2-1239 limits assumed): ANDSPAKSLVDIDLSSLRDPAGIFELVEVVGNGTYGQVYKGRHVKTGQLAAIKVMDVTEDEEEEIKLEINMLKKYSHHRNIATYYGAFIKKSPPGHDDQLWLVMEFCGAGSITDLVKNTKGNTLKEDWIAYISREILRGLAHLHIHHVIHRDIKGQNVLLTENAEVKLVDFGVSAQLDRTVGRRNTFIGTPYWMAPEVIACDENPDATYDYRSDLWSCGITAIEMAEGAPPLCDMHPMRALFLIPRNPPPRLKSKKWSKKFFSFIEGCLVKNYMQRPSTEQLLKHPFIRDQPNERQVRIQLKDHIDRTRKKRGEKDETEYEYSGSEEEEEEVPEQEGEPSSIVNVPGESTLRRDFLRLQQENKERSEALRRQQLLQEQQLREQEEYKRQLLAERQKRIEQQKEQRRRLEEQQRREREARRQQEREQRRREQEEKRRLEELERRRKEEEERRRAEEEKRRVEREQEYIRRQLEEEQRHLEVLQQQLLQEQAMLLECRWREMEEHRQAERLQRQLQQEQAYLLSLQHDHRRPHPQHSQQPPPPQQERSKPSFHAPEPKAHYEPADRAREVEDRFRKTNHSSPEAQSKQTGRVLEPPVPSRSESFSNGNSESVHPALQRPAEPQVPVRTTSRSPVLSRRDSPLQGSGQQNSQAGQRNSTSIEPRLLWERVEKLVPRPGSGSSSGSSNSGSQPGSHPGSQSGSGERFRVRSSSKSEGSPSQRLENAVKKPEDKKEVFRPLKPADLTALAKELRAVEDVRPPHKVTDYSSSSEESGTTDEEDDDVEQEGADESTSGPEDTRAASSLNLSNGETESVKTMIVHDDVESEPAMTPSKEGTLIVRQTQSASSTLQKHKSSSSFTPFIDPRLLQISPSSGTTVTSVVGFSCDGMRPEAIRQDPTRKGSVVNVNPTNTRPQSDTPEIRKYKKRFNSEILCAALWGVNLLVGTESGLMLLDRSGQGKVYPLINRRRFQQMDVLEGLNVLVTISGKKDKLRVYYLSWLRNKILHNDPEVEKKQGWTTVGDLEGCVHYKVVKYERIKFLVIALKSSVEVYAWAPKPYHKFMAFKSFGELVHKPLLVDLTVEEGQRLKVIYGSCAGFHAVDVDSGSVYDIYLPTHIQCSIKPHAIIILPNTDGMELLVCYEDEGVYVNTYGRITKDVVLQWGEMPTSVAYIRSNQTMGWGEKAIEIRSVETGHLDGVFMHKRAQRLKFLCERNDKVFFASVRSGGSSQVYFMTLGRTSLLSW
Chain of Cyclin-dependent kinase-like 1 (Homo sapiens) (Q00532 whole entry): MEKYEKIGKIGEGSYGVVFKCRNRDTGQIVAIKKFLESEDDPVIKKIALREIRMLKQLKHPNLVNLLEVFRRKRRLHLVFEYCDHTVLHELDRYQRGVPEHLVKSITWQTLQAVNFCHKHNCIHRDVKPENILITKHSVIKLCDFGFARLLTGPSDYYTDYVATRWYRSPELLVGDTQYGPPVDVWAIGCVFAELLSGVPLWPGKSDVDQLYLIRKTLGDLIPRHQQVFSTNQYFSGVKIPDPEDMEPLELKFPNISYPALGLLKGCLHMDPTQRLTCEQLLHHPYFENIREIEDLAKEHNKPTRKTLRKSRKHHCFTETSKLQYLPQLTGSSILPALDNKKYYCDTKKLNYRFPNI
Chain of Serine/threonine-protein kinase 33 (Homo sapiens) (Q9BYT3 whole entry, looked up): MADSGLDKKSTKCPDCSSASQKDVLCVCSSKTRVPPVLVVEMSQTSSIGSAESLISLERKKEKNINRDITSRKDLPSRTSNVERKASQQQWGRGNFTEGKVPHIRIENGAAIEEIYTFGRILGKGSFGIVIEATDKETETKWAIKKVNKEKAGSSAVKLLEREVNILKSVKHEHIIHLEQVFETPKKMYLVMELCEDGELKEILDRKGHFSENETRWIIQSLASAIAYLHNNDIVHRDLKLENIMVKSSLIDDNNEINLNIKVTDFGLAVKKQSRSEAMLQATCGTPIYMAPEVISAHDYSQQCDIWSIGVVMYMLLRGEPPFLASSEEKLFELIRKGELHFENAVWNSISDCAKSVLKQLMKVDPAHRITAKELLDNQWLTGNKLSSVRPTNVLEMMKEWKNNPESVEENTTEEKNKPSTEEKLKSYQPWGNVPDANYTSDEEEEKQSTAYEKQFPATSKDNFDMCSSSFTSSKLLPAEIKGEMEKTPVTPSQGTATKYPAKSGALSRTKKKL
Chain of Tyrosine-protein kinase receptor UFO (Homo sapiens) (P30530 whole entry): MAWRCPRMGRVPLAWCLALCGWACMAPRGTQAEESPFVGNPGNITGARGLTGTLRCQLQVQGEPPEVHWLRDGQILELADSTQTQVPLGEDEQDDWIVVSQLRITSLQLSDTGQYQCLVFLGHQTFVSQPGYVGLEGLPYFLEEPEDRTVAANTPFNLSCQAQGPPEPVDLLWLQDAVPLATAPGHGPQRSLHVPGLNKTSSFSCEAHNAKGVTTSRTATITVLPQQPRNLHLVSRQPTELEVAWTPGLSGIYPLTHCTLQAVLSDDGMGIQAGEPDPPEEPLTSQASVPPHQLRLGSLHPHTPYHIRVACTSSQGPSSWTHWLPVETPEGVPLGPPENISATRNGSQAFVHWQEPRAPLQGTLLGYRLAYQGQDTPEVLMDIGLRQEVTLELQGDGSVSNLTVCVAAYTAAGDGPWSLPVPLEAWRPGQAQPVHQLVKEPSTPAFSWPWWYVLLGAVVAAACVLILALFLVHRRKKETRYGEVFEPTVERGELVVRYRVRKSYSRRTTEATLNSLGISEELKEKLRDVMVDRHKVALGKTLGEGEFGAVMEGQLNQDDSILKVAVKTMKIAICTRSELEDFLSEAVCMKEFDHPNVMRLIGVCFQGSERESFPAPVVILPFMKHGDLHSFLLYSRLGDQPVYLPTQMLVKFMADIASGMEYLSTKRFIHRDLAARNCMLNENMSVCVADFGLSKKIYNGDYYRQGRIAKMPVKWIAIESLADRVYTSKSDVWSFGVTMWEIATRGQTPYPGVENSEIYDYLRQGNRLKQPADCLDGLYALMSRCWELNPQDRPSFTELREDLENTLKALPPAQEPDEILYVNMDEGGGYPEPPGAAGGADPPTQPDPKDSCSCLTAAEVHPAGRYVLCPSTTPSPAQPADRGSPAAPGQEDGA

Broadly, the inhibition is how much of the control response was suppressed. Regarding `O=C(N[C@@H](C1CC1)C(F)(F)F)c1cc(-c2cnn3cc(-c4ccc(F)cc4)cnc23)cs1`, the inhibition in experiment [1] was 5%; in experiment [2] it was 15%; in experiment [3], 0%; in experiment [4], 31%; in [5] it was 3%; in [6], 19%. For the same molecule, the fold change (FC) in experiment [7] came out at 0; in experiment [8], 0.81.
With `CNC(=O)c1ccccc1Oc1nc(Nc2cc(OC)c(OC)c(OC)c2)ncc1Br`, the inhibition in experiment [9] is 2%. The fold change (FC) in [10] came to 0.
Turning to `CC(C)[C@H](NC(=O)c1cc(-c2cnn3cc(-c4ccc(OCCN5CCCCC5)cc4)cnc23)cs1)C(F)(F)F`, the figures for the inhibition in experiment [11] and in experiment [12] were 69% and 1%, respectively. Also, the fold change (FC) in experiment [13] came out at 0; in experiment [14], 0.03; in experiment [15] it was 0.16.
